# Shown is part of a subset that was picked to be rich in hits.
# Tb MetRS inh: T. brucei MetRS inhibitors, primary screen, biochemical, luminescence; methionyl-tRNA synthetase (Trypanosoma brucei brucei); purified T. brucei MetRS, ATP depletion, Kinase-Glo luminescence; inhibition, % at 11.9 µM; actives 0.4% (n = 360,000);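 active = inhibition above a per-plate cutoff of the control wells' mean inhibition plus 3 SD, cut at about 5.5% in these data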;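 note: 0% = DMSO wells median and 100% = median of wells with control inhibitor compound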
#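 Assay system: T. brucei methionyl-tRNA synthetase, purified | Medium: HEPES buffer with MgCl2, KCl, DTT, spermine, BSA, pyrophosphatase | Compound: 11.9 µM single point | Incubation: 15 min enzyme-compound preincubation, 2 h reaction, 10 min detection, 25 °C | Measured by: Kinase-Glo luciferase luminescence reporting remaining unconsumed ATP | Measure: % inhibition normalized to control-well medians | Replication: Singlicate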
# V-ATPase pH: regulators of yeast V-ATPase proton pumping, primary screen, pHLuorin cytosolic pH fluorescence | S. cerevisiae | response, % at 10 µM | actives 0.37% (n = 350,000) | AID 504577, 2011; in the data active = response mostly above about 7.3%, no sharp cut-off; inactive = mostly below about 5.4%; note: actives read high
# CHOP inh: inhibitors of CHOP promoter induction, primary screen, cell-based, unfolded protein response, luciferase reporter. AID 2732, 2010. inhibition, % at 10 µM. actives 3.8% (n = 220,000). CHO-K1 CHOP-promoter luciferase, tunicamycin-induced, 15-18 h;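 active = compounds that reduced the stress-induced luciferase reporter signal by more than about 70% of percent inhibition, limit read from the data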;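 note: 0% = tunicamycin plus vehicle and 100% = wells without tunicamycin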
# UPR XBP1 act: activators of adaptive XBP1 UPR arm, primary screen, cell-based, CHO-XBP1 luciferase reporter, luminescence, uHTS | IRE1-XBP1 UPR activation; percent of tunicamycin response, DMSO as zero | activation, % at 20 µM | actives 0.33% (n = 330,000) | AID 463104, 2010;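 active = versus positive control, 20 µM dose yields 30% or more activation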;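 note: 100% = tunicamycin at 10 µg/mL and 0% = DMSO only wells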
#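 Material: IRE1-XBP1 luciferase reporter CHO line / Quantity: one thousand reporter cells per well / Buffer or medium: F12 with 10% serum / Compound: 20 µM single concentration, DMSO 1% / Times: 6 h treatment, 37 °C / Detection: Steady-Glo luciferase glow luminescence, 10 min after reagent addition / Benchmarks: tunicamycin high, DMSO low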
# UPR CHOP act: activators of apoptotic CHOP UPR arm, primary screen, cell-based, CHO-CHOP luciferase reporter, luminescence, uHTS. actives 0.34% (n = 330,000). activation, % at 10 µM. UPR activation; percent of tunicamycin response over DMSO baseline. AID 449763, 2010;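 active = at 10 µM dose, activation of 40% or more, normalized to positive control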;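 note: 100% = tunicamycin at 10 µg/mL and 0% = DMSO alone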
#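 Test system: CHO-CHOP cells, stable luciferase reporter of PERK-eIF2a-CHOP signalling | Quantity: 500 CHO-CHOP cells per well | Buffer or medium: F12 plus 10% serum | Compound dosing: 10 µM single point, 0.5% DMSO | Schedule: 6 h compound treatment, 37 °C | Signal: Luciferase luminescence | Control set: Tunicamycin high control, DMSO low control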
# CHOP inh conf: retest of CHOP induction inhibitors, confirmation, cell-based; inhibition, % at 10 µM; CHO-CHOP promoter luciferase reporter, tunicamycin-induced, luminescence; shares compounds with CHOP inh; actives 45% (n = 2,100); AID 504437, 2011;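 active = mean of three repeat readings of reporter signal inhibition above a set limit, cut at about 70% in these data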;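 note: 0% = tunicamycin plus vehicle and 100% = wells lacking tunicamycin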
# An asterisk follows results filed as active; . = not tested or not shown.
SMILES,Tb MetRS inh,V-ATPase pH,CHOP inh,UPR XBP1 act,UPR CHOP act,CHOP inh conf
NC(=O)c1[nH]cnc1N,-0.3,-4.2,.,-3.1,2.4,.
CC(C)c1ccc(-c2nc(N3CCCC3)nc3n[nH]c(N)c23)cc1,-1.3,-1.9,55.1,3.9,2.6,.
CCOC(=O)/C=c1/s/c(=C/c2ccc3cc(OC)ccc3c2)c(=O)n1CC(=O)NCc1ccc2c(c1)OCO2,-0.1,-21.4,.,.,.,.
COc1ccc(C(=O)OCc2nnc(-c3ccccc3)o2)cc1S(=O)(=O)N1CCOCC1,0.0,-2.7,.,-0.6,0.9,.
CCCCc1c(C)nn(-c2nnc3c4ccccc4n(C)c3n2)c1C,-1.2,1.7,106.5*,2.8,7.3,38.5
COC(=O)c1ccc(C2c3[nH]c4ccccc4c3C[C@H]3C(=O)N(C)CC(=O)N23)cc1 (stereo partly drawn),-0.8,-1.0,.,-4.9,-1.8,.
CCc1cccc(C)c1NC(=O)CSc1nc(C)c(C)o1,-0.6,-1.1,.,-5.1,0.9,.
Cc1nc(SCC(=O)Nc2ccc(F)cc2)c2oc3ccccc3c2n1,0.1,-3.9,106.4*,5.7,-5.0,18.9
Cc1cccc2cc3c(nc12)SC(=NCC1CCCO1)N(Cc1ccco1)C3 (stereo not drawn),-0.8,1.1,102.9*,1.3,3.1,47.6
Cc1ccc(C2=CC(c3ccc(N(C)C)cc3)n3nnnc3N2)cc1 (stereo not drawn),0.6,-3.0,99.8*,0.9,28.9,51.8
Cc1ccc(NC(=O)c2ccc(C#CC3(O)CCCCC3)cc2)cc1C,0.0,3.2,100.9*,3.9,5.2,105.7*
Nc1c(C(=O)N/N=C/c2ccc(F)cc2)oc2nc(-c3ccccc3)cc(-c3ccco3)c12,-0.6,-1.4,100.6*,4.9,13.2,-1.9
Cc1cccc(C(=O)c2cnc3ccccc3c2-c2ccccc2)c1,-0.1,0.5,101.7*,1.2,0.3,77.2*
CCOc1ccc(/C=C2\SC(=O)N(c3ccc(O)cc3)C2=O)cc1OC,.,.,105.0*,6.6,2.4,15.1
COc1cc(/C=N/NC(=O)c2nnn(-c3nonc3N)c2C)ccc1OCc1ccc(Cl)cc1,0.1,.,.,.,.,.
Cc1cc(C2(c3ccc(O)c(C)c3)C(=O)Nc3ccccc32)ccc1O,-0.9,-1.6,105.4*,1.1,1.0,119.2*
Cc1ccc(C)c(SCC(=O)OCC(=O)NCCNC(=O)COC(=O)CSc2cc(C)ccc2C)c1,-0.4,2.1,.,0.2,-0.4,.
Oc1ccccc1-c1cc(-c2ccco2)[nH]n1,-0.5,4.2,25.3,6.3,9.7,.
Cc1ccc2c(c1)C(=O)C(=O)N2CCCOc1ccccc1C,-0.7,2.5,62.5,25.2,4.0,.
COc1ccc(/C=C2\SC(=N)N(c3ccc(F)cc3)C2=O)cc1OC,0.6,-6.5,102.4*,4.9,-1.5,-72.6
COC(=O)c1ccc(Cl)c(NC(=O)NC23CC4CC(CC(C4)C2)C3)c1,0.6,2.0,43.1,0.7,-0.5,.
COCCNC(=O)C1(C)CCCN(C(=O)c2cccc(Cl)c2)C1 (stereo not drawn),-0.1,.,.,.,.,.
O=C1C=CC(O)(c2cc(=O)c3c(O)cc(O)cc3o2)C=C1,-0.2,-12.9,108.0*,-4.8,-8.0,121.7*
Cn1nc(-c2ccc(C(=O)Nc3ccc(F)cc3)cc2)c2ccccc2c1=O,-0.2,0.9,100.6*,-2.5,-2.1,48.5
COC(=O)C[C@H]1C[C@H]2c3cc(NS(=O)(=O)c4cccc(OC)c4)ccc3O[C@H]2[C@@H](CO)O1,-0.6,1.2,.,.,.,.
SMILES,Tb MetRS inh,V-ATPase pH,CHOP inh,UPR XBP1 act,UPR CHOP act,CHOP inh conf
COc1ccc(-c2nc3ccc(N4CCCC4)cc3c(=O)[nH]2)cc1OC,-0.3,1.5,103.0*,7.3,3.0,15.7
O=C(COC(=O)c1ccccc1NCCO)Nc1cccc(S(=O)(=O)NC2=NCCCCC2)c1,-0.3,-2.9,.,2.9,-0.8,.
Cc1ccc(CNCc2cc3c(C(C)(C)C)nn(-c4ccccc4)c3[nH]c2=O)cc1,-0.7,-4.2,108.0*,8.2,0.9,71.3*
Cc1ccc(NC(=O)CSC2=C(C#N)C(c3ccco3)C3=C(CC(C)(C)CC3=O)N2)cc1 (stereo not drawn),0.1,-1.4,99.9*,-1.8,-0.9,43.9
COc1ccc(C(=O)OCC(=O)c2ccc(F)cc2)cc1OC,-0.2,0.2,.,4.1,0.5,.
CC[C@H](C)[C@H]1CNC(=S)N1CC1CCN(CCC(C)C)CC1,-0.6,-0.2,.,.,.,.
COc1ccc(C(=O)On2c(-c3ccc(Br)cc3)nc3ccccc3c2=O)cc1,-0.1,-0.7,105.5*,8.9,3.1,68.7
Cc1[nH]c2ccccc2c1/C=N/NC(=O)C1CC1(c1ccccc1)c1ccccc1 (stereo not drawn),0.7,-2.8,106.1*,4.8,2.3,100.9*
CCOC(=O)C1=CC[C@@H](c2ccccc2)N(S(=O)(=O)c2ccc(C)cc2)[C@H]1C=C(C)C,-0.4,.,.,.,.,.
C=C(C)Cn1c(N2CCC(Cc3ccccc3)CC2)nc2c1c(=O)[nH]c(=O)n2C,-0.6,-2.5,98.8*,0.4,2.3,124.8*
Cc1nc(SCC(=O)Nc2ccccc2)c2oc3ccccc3c2n1,0.4,-0.9,96.4*,13.7,-4.0,32.3
CCc1ccc(/C=c2\s/c(=C\C(=O)C(C)(C)C)[nH]c2=O)cc1,-0.4,2.0,106.6*,0.3,-0.6,80.1*
COCCNC(=O)C1(C)CCCN(CC(=O)c2ccc(OC)cc2)C1 (stereo not drawn),-0.1,.,.,.,.,.
N#CC1=C(N)N2C(=C(C#N)C1c1cccc(Br)c1)Nc1ccccc12 (stereo not drawn),0.1,1.4,101.3*,14.1,0.7,105.1*
O=C(NC(=S)NC1CCCC1)c1ccccc1,0.0,-1.8,.,-3.3,5.2,.
O=C(Nc1ccc(S(=O)(=O)N2CCCCC2)cc1)c1ccccc1Cl,-0.6,-1.6,39.0,0.4,4.2,.
O=C(O)COc1ccccc1/C=N/NC(=O)CSc1nnc(-c2ccc(Cl)cc2)n1C1CCCCC1,-0.1,-4.5,-10.8,-2.2,2.1,.
Cc1cccc(C)c1NC(=O)C(c1cc2ccccc2o1)N1CCN(C)CC1 (stereo not drawn),-1.2,.,.,.,.,.
O=C(CSc1nc(-c2ccccc2)c(-c2ccccc2)[nH]1)Nc1ccc2c(c1)OCO2,-0.3,-0.9,102.3*,-0.2,-0.3,18.6
COC(=O)c1c(NC(=O)CCCC(=O)O)sc(C)c1C,-0.8,3.6,5.8,0.4,0.1,.
CC(C)=CCC/C(C)=C/CNC(=O)C[C@H]1C[C@H](C(=O)N(C(C)C)C(C)C)[C@@]2(C)c3[nH]c4ccc(Cl)cc4c3CCN2C1=O,0.1,0.7,.,11.2,4.7,.

# Bioassay records (PubChem)
